Test results taken from ChEMBL document CHEMBL1156771, “Synthesis and antimalarial evaluation of 1, 3, 5-trisubstituted pyrazolines” (Eur J Med Chem, 2010).
Calls of active or inactive are those of the source. No cut-off for these calls is given here.

Tests used:
Plasmodium falciparum [1] = assay: Antiplasmodial activity against chloroquine-sensitive Plasmodium falciparum MRC-02 infected in human erythrocyte assessed as inhibition of schizont maturation after 24 hrs; assay type: functional, organism-based; conditions: MRC-02, 24 h
Outline: (§1)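 Sorbitol-synchronised ring-stage culture in human B+ erythrocytes, in RPMI-1640 with 25 mM HEPES, 10% AB+ serum and 0.2% bicarbonate under 5% CO2. Parasitaemia was set at 1–1.5%. Cultures were exposed to two-fold serial dilutions for 24 h at 37 °C (ethanol ≤0.5% final), duplicate wells per dose. Schizonts per 100 asexual parasites were counted on Giemsa smears. Inhibition = (1−Nt/Nc)×100.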

[2] = Cytotoxicity against human HeLa cells after 72 hrs by neutral red uptake assay; assay type: cell-based
Outline: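 HeLa cells grown in EMEM with 10% FBS were seeded at 2×10^3 per well and left overnight at 37 °C, 5% CO2. They were exposed to two-fold serial dilutions from DMSO stocks (DMSO ≤0.1%) in duplicate for 72 h. Cells were fixed in glutaraldehyde, stained with 0.2% neutral red and lysed in acid ethanol, then read at 550 nm against DMSO controls. The value reported is MNTD, the highest concentration giving 100% survival.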

[3] = Selectivity ratio of CC50 for human HeLa cells to IC50 for Plasmodium falciparum MRC-02; assay type: ADME, cell-based; conditions: read-out: Ratio CC50/IC50
Outline: (§2)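 The IC50 came from sorbitol-synchronized ring-stage cultures at 1–1.5% parasitemia in human B+ erythrocytes in RPMI-1640/HEPES with 10% AB+ serum, given two-fold dilutions (ethanol ≤0.5% final). Cultures ran 24 h at 37 °C in duplicate, and schizonts per 100 asexual parasites were counted on Giemsa smears.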

Plasmodium falciparum [4] = assay: Antiplasmodial activity against chloroquine-resistant Plasmodium falciparum RKL09 infected in human erythrocyte assessed as inhibition of schizont maturation after 24 hrs; assay type: functional, organism-based; conditions: RKL09, 24 h; outline: as §1
[5] = Selectivity ratio, CC50 for human HeLa cells to IC50 for Plasmodium falciparum RKL09; assay type: ADME, cell-based; conditions: read-out: Ratio CC50/IC50; outline: as §2
[6] = Inhibition of beta-hematin formation by BHIA assay; assay type: functional
Outline: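 Compounds (6 to 0.3 mM) were incubated with hematin in the presence of glacial acetic acid at 37 °C for 24 h. Water or ethanol served as controls. The pellet was washed with DMSO to remove unconverted hematin, and the remaining β-hematin was dissolved in 0.1 N NaOH. Absorbance was read at 405 nm to derive BHIA50.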

Plasmodium berghei [7] = assay: Antimalarial activity against Plasmodium berghei ANKA infected in Swiss albino mice (Mus musculus) assessed as suppression of parasitemia at 50 mg/kg/day, perorally for 4 days; assay type: functional; conditions: route oral
Outline: (§3)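 Peters' 4-day suppressive test in male Swiss albino mice (18–20 g), five per group. Mice were infected intraperitoneally with about 30% P. berghei-infected donor erythrocytes, then dosed orally 4 h later and on days 0–3. Controls received the suspending solvent. Giemsa-stained tail smears were read on days 4 and 7; % suppression was calculated against controls. Survival was followed for 28 days for MST.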

Plasmodium berghei [8] = assay: Antimalarial activity against Plasmodium berghei ANKA infected in Swiss albino mice (Mus musculus) assessed as mean survival time at 50 mg/kg/day, perorally for 4 days measured after 28 days; assay type: functional; conditions: route oral
Outline: (§4)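 Peters 4-day suppressive test in male Swiss albino mice (18–20 g), groups of five. Mice inoculated intraperitoneally with P. berghei ANKA-infected erythrocytes from a donor mouse. Oral dosing began 4 h later and was given once daily on days 0–3. Vehicle controls received the suspending solvent. Mean survival time was taken from deaths over a 28-day observation period.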

Plasmodium berghei [9] = assay: Antimalarial activity against Plasmodium berghei ANKA infected in Swiss albino mice (Mus musculus) assessed as suppression of parasitemia at 25 mg/kg/day, perorally for 4 days; assay type: functional; conditions: route oral; outline: as §3
Plasmodium berghei [10] = assay: Antimalarial activity against Plasmodium berghei ANKA infected in Swiss albino mice (Mus musculus) assessed as mean survival time at 25 mg/kg/day, perorally for 4 days measured after 28 days; assay type: functional; conditions: route oral; outline: as §4
Plasmodium berghei [11] = assay: Antimalarial activity against Plasmodium berghei ANKA infected in Swiss albino mice (Mus musculus) assessed as suppression of parasitemia at 8 mg/kg/day, perorally for 4 days; assay type: functional; conditions: route oral; outline: as §3
Plasmodium berghei [12] = assay: Antimalarial activity against Plasmodium berghei ANKA infected in Swiss albino mice (Mus musculus) assessed as mean survival time at 8 mg/kg/day, perorally for 4 days measured after 28 days; assay type: functional, organism-based; outline: as §3

**Q.** For COc1ccc(Br)cc1C1CC(c2ccc(O)cc2)=NN1C(=O)c1cccnc1 (centres undefined), which IC50 (Plasmodium falciparum [1]) is on record?
**A.** Its IC50 is 0.0495 µM.

**Q.** And the MNTC at 72 h [2]?
**A.** Its MNTC at 72 h is 2660 nM.

**Q.** And the selectivity ratio [3]?
**A.** Its selectivity ratio is 53.7.

**Q.** What about the IC50 (Plasmodium falciparum [4]) of the same molecule?
**A.** The IC50 was 0.242 µM.

**Q.** What about the selectivity ratio [5] of the same molecule?
**A.** The selectivity ratio was 11.

**Q.** And the IC50 [6]?
**A.** Its IC50 is 1890 µM.

**Q.** What does the source list for O=C(c1cccnc1)N1N=C(c2ccc(O)cc2)CC1c1ccc(Cl)cc1Cl (centres undefined)?
**A.** IC50 (Plasmodium falciparum [1]): 0.0375 µM; MNTC at 72 h [2]: 1250 nM; selectivity ratio [3]: 33.3; IC50 (Plasmodium falciparum [4]): 0.068 µM; selectivity ratio [5]: 18.4; Activity (Plasmodium berghei [7]): 68.93%; Activity (Plasmodium berghei [8]): 13.2 days; Activity (Plasmodium berghei [9]): 60.55%; Activity (Plasmodium berghei [10]): 11.6 days; IC50 [6]: 1530 µM

**Q.** Which results are given for CCN(CC)CCCC(C)Nc1ccnc2cc(Cl)ccc12.O=P(O)(O)O.O=P(O)(O)O (centres undefined) [CHLOROQUINE PHOSPHATE]?
**A.** MNTC at 72 h [2]: 66200 nM; IC50 [6]: 1890 µM; Activity (Plasmodium berghei [11]): 100%; Activity (Plasmodium berghei [12]): Active

**Q.** For COc1cc(C2CC(c3ccc(O)cc3)=NN2C(=O)c2cccnc2)cc(OC)c1OC (centres undefined), which IC50 (Plasmodium falciparum [1]) is on record?
**A.** Its IC50 is 0.0265 µM.

**Q.** What about the MNTC at 72 h [2] of the same molecule?
**A.** The MNTC at 72 h was 828 nM.

**Q.** And the selectivity ratio [3]?
**A.** Its selectivity ratio is 31.2.

**Q.** What about the IC50 (Plasmodium falciparum [4]) of the same molecule?
**A.** The IC50 was 0.0425 µM.

**Q.** And the selectivity ratio [5]?
**A.** Its selectivity ratio is 19.5.

**Q.** What about the Activity (Plasmodium berghei [7]) of the same molecule?
**A.** The Activity was 43.7%.

**Q.** What about the Activity (Plasmodium berghei [8]) of the same molecule?
**A.** Its Activity is 11 days.

**Q.** What about the Activity (Plasmodium berghei [9]) of the same molecule?
**A.** Its Activity is 32.78%.

**Q.** What about the Activity (Plasmodium berghei [10]) of the same molecule?
**A.** The Activity was 9 days.

**Q.** And the IC50 [6]?
**A.** Its IC50 is 1700 µM.

**Q.** Which IC50 (Plasmodium falciparum [1]) does the source give for O=C(c1cccnc1)N1N=C(c2ccc(O)cc2)CC1c1ccccc1Br (centres undefined) here?
**A.** The IC50 was 0.0272 µM.

**Q.** And the MNTC at 72 h [2]?
**A.** The MNTC at 72 h was 3810 nM.

**Q.** And the selectivity ratio [3]?
**A.** The selectivity ratio was 140.

**Q.** And the IC50 (Plasmodium falciparum [4])?
**A.** Its IC50 is 0.064 µM.

**Q.** And the selectivity ratio [5]?
**A.** Its selectivity ratio is 59.6.

**Q.** What about the Activity (Plasmodium berghei [7]) of the same molecule?
**A.** Its Activity is 47.52%.

**Q.** What about the Activity (Plasmodium berghei [8]) of the same molecule?
**A.** The Activity was 10.3 days.

**Q.** What about the Activity (Plasmodium berghei [9]) of the same molecule?
**A.** Its Activity is 34.98%.

**Q.** What about the Activity (Plasmodium berghei [10]) of the same molecule?
**A.** Its Activity is 9 days.

**Q.** What about the IC50 [6] of the same molecule?
**A.** The IC50 was 1820 µM.

**Q.** Which IC50 (Plasmodium falciparum [1]) does the source give for O=C(c1cccnc1)N1N=C(c2ccc(O)cc2)CC1c1cccc([N+](=O)[O-])c1 (centres undefined) here?
**A.** Its IC50 is 0.106 µM.

**Q.** And the MNTC at 72 h [2]?
**A.** Its MNTC at 72 h is 3750 nM.

**Q.** And the selectivity ratio [3]?
**A.** Its selectivity ratio is 35.2.

**Q.** What about the IC50 (Plasmodium falciparum [4]) of the same molecule?
**A.** The IC50 was 0.423 µM.

**Q.** What about the selectivity ratio [5] of the same molecule?
**A.** Its selectivity ratio is 8.85.

**Q.** And the IC50 [6]?
**A.** The IC50 was 2070 µM.

**Q.** Which results are given for Cc1ccc(C2CC(c3ccc(O)cc3)=NN2C(=O)c2cccnc2)cc1 (centres undefined)?
**A.** IC50 (Plasmodium falciparum [1]): 0.0555 µM; MNTC at 72 h [2]: 2190 nM; selectivity ratio [3]: 39.4; IC50 (Plasmodium falciparum [4]): 0.0887 µM; selectivity ratio [5]: 24.6; IC50 [6]: 1570 µM

**Q.** Which results are given for CCOc1ccc(C2CC(c3ccc(O)cc3)=NN2C(=O)c2cccnc2)cc1OC (centres undefined)?
**A.** MNTC at 72 h [2]: 3560 nM; selectivity ratio [3]: 47.5; selectivity ratio [5]: 16.6; IC50 [6]: 2390 µM

**Q.** Which results are given for O=C(c1cccnc1)N1N=C(c2ccc(O)cc2)CC1c1ccccc1 (centres undefined)?
**A.** IC50 (Plasmodium falciparum [1]): 0.0304 µM; MNTC at 72 h [2]: 1880 nM; selectivity ratio [3]: 61.7; IC50 (Plasmodium falciparum [4]): 0.131 µM; selectivity ratio [5]: 14.4; IC50 [6]: 1580 µM

**Q.** For Cc1ccccc1C1CC(c2ccc(O)cc2)=NN1C(=O)c1cccnc1 (centres undefined), which IC50 (Plasmodium falciparum [1]) is on record?
**A.** Its IC50 is 0.0625 µM.

**Q.** What about the MNTC at 72 h [2] of the same molecule?
**A.** Its MNTC at 72 h is 1810 nM.

**Q.** And the selectivity ratio [3]?
**A.** Its selectivity ratio is 29.

**Q.** What about the IC50 (Plasmodium falciparum [4]) of the same molecule?
**A.** Its IC50 is 0.102 µM.

**Q.** What about the selectivity ratio [5] of the same molecule?
**A.** Its selectivity ratio is 17.8.

**Q.** And the IC50 [6]?
**A.** Its IC50 is 2430 µM.

**Q.** Which IC50 (Plasmodium falciparum [1]) does the source give for O=C(c1cccnc1)N1N=C(c2ccc(O)cc2)CC1c1cccc(Br)c1 (centres undefined) here?
**A.** The IC50 was 0.026 µM.

**Q.** What about the MNTC at 72 h [2] of the same molecule?
**A.** The MNTC at 72 h was 3060 nM.

**Q.** What about the selectivity ratio [3] of the same molecule?
**A.** Its selectivity ratio is 118.

**Q.** What about the IC50 (Plasmodium falciparum [4]) of the same molecule?
**A.** The IC50 was 0.0786 µM.

**Q.** What about the selectivity ratio [5] of the same molecule?
**A.** The selectivity ratio was 39.

**Q.** And the IC50 [6]?
**A.** Its IC50 is 2060 µM.
